Assay outcomes deposited in PubChem by several laboratories.
An excerpt weighted towards active compounds, which were near 4.1% of everything screened.
Cl transport mod: modulates chloride dependent transport by human KCC2 | Q9H2X9 | KCC2 cells, thallium flux FluoZin-2 fluorescence | B-score of Tl+ flux slope (higher = more flux/activation; lower = inhibition) at 10 µM | 190,000 tested, 2.2% active;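 active means thallium flux slope and its plate-corrected score both differing from the plate sample mean at a set confidence after two filtering rounds, in either direction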;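 further: slope of fluorescence scaled to starting intensity during 10 to 20 s after thallium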
KCNK3 block: human KCNK3 channel inhibition, primary screen; O14649; CHO-KCNK3 thallium flux, FluxOR fluorescence; stronger effect = lower value; B-score at 10 µM; 340,000 tested, 0.84% active; AID 602410;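 active means B-score under library mean minus 4 SD, starting fluorescence ratio at most library mean plus 5 SD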;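 further: more negative B-score means stronger inhibition of thallium flux through KCNK3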
KCNQ1 block: blocks the human KCNQ1 potassium channel | P51787 | CHO-K1 KCNQ1, FluxOR thallium flux fluorescence; stronger effect = higher value | B-score at 10 µM | 310,000 tested, 1.3% active;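 active means compounds whose thallium flux B-score, printed positive for inhibition, exceeds three library SD while starting fluorescence stays within three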;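 further: channel opened by potassium depolarization with thallium stimulus after 20 min compound exposure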
KCNK9 inh: human KCNK9 channel inhibition; HEK293 KCNK9, FluxOR thallium flux fluorescence; stronger effect = lower value; B-score at 10 µM; 310,000 tested, 1.2% active;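 active means ratio B-score over 3 SD below the library mean, with starting fluorescence within 5 SD of its mean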;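 further: negative B-score means less thallium flux so channel inhibition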
Target sequence (Q9NPC2 whole entry, looked up): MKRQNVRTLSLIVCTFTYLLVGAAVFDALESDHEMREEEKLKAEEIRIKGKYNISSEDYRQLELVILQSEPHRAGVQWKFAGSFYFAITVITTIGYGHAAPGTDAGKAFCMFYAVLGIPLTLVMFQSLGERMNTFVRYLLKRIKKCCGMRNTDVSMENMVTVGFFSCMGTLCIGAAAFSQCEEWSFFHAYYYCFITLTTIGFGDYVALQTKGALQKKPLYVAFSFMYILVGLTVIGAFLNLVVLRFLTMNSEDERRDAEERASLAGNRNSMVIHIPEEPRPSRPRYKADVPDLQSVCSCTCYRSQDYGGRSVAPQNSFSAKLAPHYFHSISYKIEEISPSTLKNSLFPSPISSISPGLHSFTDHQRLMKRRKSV
KCNQ1 pot: human KCNQ1 channel potentiation or activation; P51787; CHO-K1 KCNQ1, thallium flux FluxOR fluorescence; stronger effect = higher value; B-score at 10 µM; 310,000 tested, 0.35% active; AID 2648;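 active means fluorescence ratio B-score, a plate-corrected score, at least three library SD, with initial intensity B-score within 5 SD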
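Schedule – 37 °C overnight plating, 90-min dark dye load, 20-min compound pretreatment · System – stable KCNQ1 CHO-K1 line · Probe or stimulus – thallium- and potassium-containing depolarizing buffer · Measured by – kinetic FluxOR fluorescence, 10 s baseline plus 110 s post-stimulus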
hERG protect: compounds protecting human hERG from proarrhythmic drug block. Q12809. CHO-hERG, FluxOR thallium flux, dofetilide IC70 present. activation (rescue from dofetilide block), less the hit threshold, % at 10 µM. 310,000 tested, 0.51% active. AID 1511;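 active means activation above the mean of controls blocked by dofetilide plus 5 SD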;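 further: thallium influx through hERG after potassium depolarization seen as dye fluorescence rise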
* hit, by the source's call.

What do the screens show for `Cc1ccc(CNC(=O)c2cn(C3CCCCC3)c(=O)c3c2c2ccccc2n3C)o1`?
KCNK3 block: -9.41*; KCNQ1 block: inactive; KCNK9 inh: inactive; KCNQ1 pot: inactive; hERG protect: -7.7

What do the screens show for `COc1ccc(NC(=O)CN2CCN(C3c4ccccc4-c4ccccc43)CC2)cc1`?
Cl transport mod: -1.22; KCNK3 block: inactive; KCNQ1 block: inactive; KCNK9 inh: inactive; KCNQ1 pot: 8*; hERG protect: -15.0

Results for O=C(OCCN1C(=O)c2ccccc2C1=O)c1cc(S(=O)(=O)N2CCOCC2)ccc1F ?
Cl transport mod: 0.022; KCNK3 block: inactive; KCNQ1 block: inactive; KCNK9 inh: inactive; KCNQ1 pot: inactive; hERG protect: -8.9

What do the screens show for `CC(C)(C)c1ccc(OCCCC(=O)NNC(=O)c2ccccc2O)cc1`?
KCNK3 block: inactive; KCNQ1 block: 8*; KCNK9 inh: inactive; KCNQ1 pot: inactive; hERG protect: -28.0

Results for CCCCn1c(N)c(N(CCOC)C(=O)C2CC(=O)N(c3cccc(SC)c3)C2)c(=O)[nH]c1=O (stereo not given) ?
KCNK3 block: inactive; KCNQ1 block: inactive; KCNK9 inh: inactive; KCNQ1 pot: inactive; hERG protect: -12.4

How did Cc1ccccc1OCCNc1cc(N2CCCCC2)ccc1[N+](=O)[O-] do in these assays?
Cl transport mod: 0.00414; KCNK3 block: inactive; KCNQ1 block: inactive; KCNK9 inh: -7.04*; KCNQ1 pot: inactive; hERG protect: -3.6

What do the screens show for `OCCCc1nc2n(n1)C(c1ccccc1Cl)C=C(c1cccs1)N2` (stereo not given)?
Cl transport mod: inactive; KCNK3 block: -10.2*; KCNQ1 block: inactive; KCNK9 inh: inactive; KCNQ1 pot: inactive; hERG protect: -16.7

Results for O=C(Cc1ccccc1[N+](=O)[O-])NCc1ccc(Cl)cc1 ?
Cl transport mod: 1.51; KCNK3 block: inactive; KCNQ1 block: inactive; KCNK9 inh: inactive; KCNQ1 pot: inactive; hERG protect: -4.5

How did O=c1[nH]c2sc3c(c2c(=O)n1Cc1ccccc1)CCC3 do in these assays?
Cl transport mod: -0.941; KCNK3 block: inactive; KCNQ1 block: inactive; KCNK9 inh: inactive; KCNQ1 pot: inactive; hERG protect: -2.2

How did CCOC(=O)c1c(-c2ccc(Cl)cc2)csc1NC(=O)CNCc1ccco1 do in these assays?
KCNK3 block: inactive; KCNQ1 block: inactive; KCNK9 inh: inactive; KCNQ1 pot: inactive; hERG protect: -13.3

What do the screens show for `COC(=O)[C@@]12CCCCN1[C@H](c1ccc(-c3ccc(F)cc3)cc1)[C@@H]1C(=O)N(C)C(=O)[C@@H]12`?
KCNK3 block: inactive; KCNQ1 block: inactive; KCNK9 inh: inactive; KCNQ1 pot: inactive; hERG protect: -8.9

What do the screens show for `Cc1nnc(SCC(=O)Nc2cc(C(N)=O)cc(C(N)=O)c2)n1-c1ccccc1`?
KCNK3 block: inactive; KCNQ1 block: inactive; KCNK9 inh: inactive; KCNQ1 pot: inactive; hERG protect: -2.9

Results for COc1cccc(CN(C(=O)c2ccccc2Cl)C2CCS(=O)(=O)C2)c1 (stereo not given) ?
KCNK3 block: inactive; KCNQ1 block: inactive; KCNK9 inh: inactive; KCNQ1 pot: inactive; hERG protect: -3.6

How did Cc1cc(C)c(OCC(=O)Nc2cccc(NC(=O)c3ccco3)c2)c(Br)c1 do in these assays?
Cl transport mod: -1.16; KCNK3 block: inactive; KCNQ1 block: inactive; KCNK9 inh: -7.93*; KCNQ1 pot: inactive; hERG protect: -9.6

How did COc1ccc(OC)c(-c2oc3ccccc3c(=O)c2O)c1 do in these assays?
Cl transport mod: 6.83*; KCNK3 block: inactive; KCNQ1 block: inactive; KCNK9 inh: inactive; KCNQ1 pot: inactive; hERG protect: -7.7

What do the screens show for `CC(C)(C)N(Cc1ccccc1)C(=O)COC(=O)CCN1C(=O)C2CC=CCC2C1=O` (stereo not given)?
KCNK3 block: inactive

Results for Oc1c(/C=N/c2ccccn2)sc2ccccc12 ?
Cl transport mod: 0.19; KCNK3 block: inactive; KCNQ1 block: inactive; KCNK9 inh: inactive; KCNQ1 pot: 11*; hERG protect: -9.1

What do the screens show for `Cc1noc(C)c1S(=O)(=O)N(C)C[C@H]1Oc2c(NC(=O)NC(C)C)cccc2C(=O)N([C@H](C)CO)C[C@@H]1C`?
KCNK3 block: inactive

Results for O=C(COC(=O)c1cnc(Cl)c(Cl)c1)NC1CC1 ?
KCNK3 block: inactive

What do the screens show for `COC(=O)C1CCN(C(=O)c2cc(-c3ccc(Cl)s3)nc3ccccc23)CC1`?
KCNK3 block: -9.12*

How did CN(C)CCNC(=O)c1c(CSc2ccc(Cl)cc2)noc1C(=O)NCc1ccccc1 do in these assays?
KCNK3 block: inactive; KCNQ1 block: inactive; KCNK9 inh: inactive; KCNQ1 pot: inactive; hERG protect: -4.1

How did CN(C[C@H](Cc1ccccc1)N(C[C@H](Cc1ccccc1)N(CCC(C)(C)C)N=O)N=O)N=O do in these assays?
Cl transport mod: -3.21; KCNK3 block: inactive; KCNQ1 block: 8*; KCNK9 inh: inactive; KCNQ1 pot: inactive; hERG protect: -11.9

What do the screens show for `COc1cc(NC(=O)c2cc3cccc(OC)c3o2)cc(C(=O)Nc2cccc(C(F)(F)F)c2)c1`?
Cl transport mod: 0.0824; KCNK3 block: inactive; KCNQ1 block: 7*; KCNK9 inh: inactive; KCNQ1 pot: inactive; hERG protect: -25.5

What do the screens show for `CC[C@]12c3[nH]c4cc(-c5ccco5)ccc4c3CCN1C(=O)[C@@H](CC(=O)NCCCN(C)C)C[C@@H]2C(=O)N1CCN(C(=O)c2ccco2)CC1`?
KCNK3 block: inactive

Results for O=C(Oc1ccc(Br)cc1C(=S)N1CCCC1)c1ccccc1Cl ?
KCNK3 block: inactive; KCNQ1 block: inactive; KCNK9 inh: -7.99*; KCNQ1 pot: inactive; hERG protect: -4.8

How did CCCN(CCC)CCNC(=O)c1cc2c(-c3ccccc3F)nn(C)c2s1 do in these assays?
KCNK3 block: inactive; KCNQ1 block: inactive; KCNK9 inh: inactive; KCNQ1 pot: inactive; hERG protect: -3.5

What do the screens show for `CCN(CC(=O)Nc1c(F)cccc1F)C(=O)c1cc(-c2cccs2)nn1-c1ccccc1`?
KCNK3 block: inactive; KCNQ1 block: inactive; KCNK9 inh: inactive; KCNQ1 pot: inactive; hERG protect: -13.8

How did COc1ccc(N2C(=O)C3CCCN3C2=O)cc1 (stereo not given) do in these assays?
Cl transport mod: -0.0336; KCNK3 block: inactive; KCNQ1 block: inactive; KCNK9 inh: inactive; KCNQ1 pot: inactive; hERG protect: 4.9*

What do the screens show for `O=C(Nc1cc(C(F)(F)F)ccc1Cl)C(Sc1nnc(-c2cccs2)o1)c1ccccc1` (stereo not given)?
Cl transport mod: 0.0825; KCNK3 block: inactive; KCNQ1 block: 6*; KCNK9 inh: inactive; KCNQ1 pot: inactive; hERG protect: -13.4
